Screening results deposited in PubChem BioAssay by several laboratories.
This is a sample that favours compounds with a hit; in the whole collection about 2.3% have one here.
NPY2 pot ag = potentiators or agonists of human neuropeptide Y receptor Y2 | P49146 | cells expressing NPY-Y2, potentiator/agonist read-out | activation, % at 3.6 µM | hit rate 0.45% among 220,000 | AID 1359; in the data active = activation above about 27%;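 also: cells stimulated with NPY near EC25 plus isoproterenol at EC100; 0% = vehicle plus submaximal agonist and 100% = vehicle plus saturating agonist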
Target sequence (P49146 whole entry, looked up): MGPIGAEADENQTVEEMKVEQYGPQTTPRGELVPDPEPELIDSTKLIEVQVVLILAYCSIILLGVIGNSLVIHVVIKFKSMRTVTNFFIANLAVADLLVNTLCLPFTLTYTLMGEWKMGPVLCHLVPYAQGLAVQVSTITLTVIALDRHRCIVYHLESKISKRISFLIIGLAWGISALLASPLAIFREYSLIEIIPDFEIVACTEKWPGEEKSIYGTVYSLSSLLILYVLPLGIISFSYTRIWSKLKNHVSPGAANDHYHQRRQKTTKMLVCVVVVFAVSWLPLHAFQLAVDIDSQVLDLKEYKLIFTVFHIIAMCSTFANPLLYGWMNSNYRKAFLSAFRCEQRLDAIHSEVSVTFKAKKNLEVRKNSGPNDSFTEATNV
Calpain2 inh = blocks pig calpain II enzyme activity; hit rate 0.37% among 220,000; purified calpain II, fluorogenic peptide substrate, 30 min; inhibition, % at 16 µM; AID 1236;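 active = inhibition above about 50%, limit read from the data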
NPY-Y1 antag = antagonists of human neuropeptide Y receptor Y1; P25929; HEK293-CNG Y1 cells, membrane potential fluorescence; NPY at EC95, then isoproterenol; inhibition, % at 3.6 µM; hit rate 1% among 200,000; AID 1040;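 active = inhibition above the campaign mean inhibition of all tested compounds plus 3 SD, cut at about 20% in these data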;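 also: 0% = DMSO wells given NPY plus isoproterenol and 100% = isoproterenol alone without NPY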
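Test system – HEK293 Y1/CNG channel cell line · Also added – NPY agonist 25 nM, then isoproterenol 1 µM plus Ro 20-1724 25 µM · Compound dosing – one concentration, 3.6 µM, in 0.4% DMSO · Schedule – compound incubation 1 h at room temperature, readout 45 min post-stimulation · Technique – fluorescence, membrane potential probe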
NPY-Y2 antag = blocks the human neuropeptide Y Y2 receptor; NPY-Y2 expressing cells, antagonist mode; hit rate 0.99% among 140,000; P49146; inhibition, % at 2.7 µM; in the data active = inhibition above about 17%;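 also: 0% = vehicle with agonist challenge and 100% = reference antagonist with challenge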
TbHK1 inh = blocks Trypanosoma brucei hexokinase 1 activity; hit rate 0.11% among 220,000; recombinant TbHK1, G6PDH-coupled NADH A340; inhibition, % at 10 µM;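 active = inhibition of 50% or more in the single-dose primary screen; inactive = inhibition below 50%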
NPY-Y1 PAM-ag = potentiates or activates human NPY-Y1 receptor; hit rate 0.37% among 220,000; NPY-Y1 expressing cells, potentiator/agonist activation; activation, % at 3.6 µM; P25929; in the data active = activation above about 33%, passing the limit was not always enough;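 also: cells stimulated with NPY at EC10 then isoproterenol at EC100; 0% = low agonist plus stimulus and 100% = saturating agonist plus stimulus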
NPY1 antag ctr = counter-screen for NPY-Y2 antagonists: human NPY-Y1 antagonism | shares compounds with NPY-Y2 antag | cell-based NPY-Y1 antagonism counterscreen | inhibition, % at 3.6 µM | hit rate 19% among 710 | AID 1256; in the data active = inhibition above about 20%;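 also: cells challenged with NPY then isoproterenol with cAMP sensed through a CNG channel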
NPY-Y2 ant conf = confirmation of human neuropeptide Y receptor Y2 antagonists; shares compounds with NPY-Y2 antag; HEK293 NPY-Y2 CNG channel, membrane potential fluorescence; inhibition, % at 2.8 µM; hit rate 32% among 710;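 active = mean inhibition of triplicate wells above the hit cutoff set in the primary screen, cut at about 17% in these data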;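 also: 0% = DMSO with NPY challenge and 100% = BIIE0246 high control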
* marks the source's active call; other numbers are inactive results; i = inactive; · = no result shown.

SMILES	NPY2 pot ag	Calpain2 inh	NPY-Y1 antag	NPY-Y2 antag	TbHK1 inh	NPY-Y1 PAM-ag	NPY1 antag ctr	NPY-Y2 ant conf
Cc1ccc(OCc2cnc(Cl)s2)c(C)c1	-2	-2	3	·	-5	-2	·	·
COC(=O)c1ccc(CSc2nc3ccccc3c(=O)n2-c2ccccc2)o1	-37	-8	13	18*	-8	-109	10	47*
O=C1OCCC1Sc1nc2cc(Cl)ccc2s1 (configuration not stated)	-24	-2	16	23*	1	-21	10	12
CC1CCCCC1NC(=O)c1ccc(S(=O)(=O)NCc2ccco2)cc1 (configuration not stated)	3	-5	9	17*	0	-17	9	9
S=C(NCCc1ccccc1)N/N=C/c1ccccc1Cl	-23	7	10	43*	-1	-57	18	18*
NS(=O)(=O)c1ccc(NC(=O)c2ccc(CNS(=O)(=O)c3cc(C(F)(F)F)ccc3Cl)cc2)cc1	1	-16	2	·	-2	13	·	·
C#CCn1c(S(=O)(=O)Cc2ccc(C)cc2)nc(-c2ccccc2)c1-c1ccccc1	-17	-11	16	21*	9	-20	15	11
COc1cccc(Nc2nc(NCC3CCCO3)c3ccccc3n2)c1 (configuration not stated)	-5	-45	15	24*	-1	-20	21*	14
Cc1c(N/N=C(\C#N)C(=O)c2ccccc2)c(=O)n(-c2ccccc2)n1C	1	20	3	2	47	-11	·	·
Cc1cccc(OCCCOc2cccc3cccnc23)c1C	-21	21	10	21*	2	-11	7	10
CCCCCCNS(=O)(=O)c1ccc(NC(=O)C2CCCO2)cc1 (configuration not stated)	-5	-37	2	31*	-1	-12	8	29*
N#Cc1ccc(C(=O)CSc2n[nH]c(=O)n2-c2cccnc2)cc1	9	8	·	·	-12	15	·	·
CCOC(=O)C1CCCN(Cc2ccccc2C)C1 (configuration not stated)	1	9	1	17*	6	9	0	0
CCCCNC(=O)c1onc(CSc2ccc(F)cc2)c1C(=O)NCCCC	·	34	·	·	-2	·	·	·
Cc1cc(C)nc(SCc2ccc(C(=O)N/N=C3\CCCC(=O)C3)cc2)n1	6	-24	8	·	-11	-1	·	·
Cc1ccc(SCC(=O)NC(=O)Nc2ccc3c(c2)OCCO3)cc1C	1	21	1	19*	13	-28	8	14
OC(COCc1ccccc1)CN1CCN(c2ccccc2)CC1 (configuration not stated)	-11	-9	8	2	7	-27	·	·
O=C(CCC1CCCCC1)Nc1cccnc1	-19	-17	2	2	-11	-3	·	·
COc1cc(C2(O)CCCCC2C)cc(OC)c1OC (configuration not stated)	5	-10	-2	3	-11	-28	·	·
O=S(=O)(Nc1ccccn1)c1ccc(Cl)c2ccccc12	12	-11	2	·	2	9	·	·
COc1ccc(Cn2nnnc2C(c2cccs2)N2CCN(c3ccccc3)CC2)cc1 (configuration not stated)	-8	10	12	19*	1	-12	13	7
CC(C)(C)NCc1cc(Br)ccc1OCc1cccs1	29	10	16	20*	7	18	5	4
COc1cccc(CC2(CO)CCCN(Cc3ccc(CN4CCCCC4)s3)C2)c1 (configuration not stated)	-29	21	3	·	-9	-14	·	·
CCOC(=O)/C=c1\s/c(=C\c2sccc2C)c(=O)n1CC(=O)NCc1ccc(C)cc1	10	-11	1	·	23	-5	·	·
CC(C)CCC(C)N=Cc1c(O)n(Cc2ccccc2)c(=O)c2ccccc12 (configuration not stated)	-3	-47	14	21*	4	-20	27*	21*
SMILES	NPY2 pot ag	Calpain2 inh	NPY-Y1 antag	NPY-Y2 antag	TbHK1 inh	NPY-Y1 PAM-ag	NPY1 antag ctr	NPY-Y2 ant conf
CCCCOP(=O)(OCCCC)C(Nc1ccccc1)c1ccc2c(c1)OCO2 (configuration not stated)	-1	30	16	19*	-5	-5	13	8
COC(=O)/C=C1\S/C(=N\N=C\CC(=O)OC)NC1=O	-6	26	·	·	-34	-1	·	·
COc1ccc(Cl)cc1NC(=O)c1c(-c2ccccc2)noc1C	-3	-48	18	25*	-1	-17	19	10
Cc1cccc(NC(=O)CSc2nc3ccccc3c3nc(CCc4c(C)n[nH]c4C)nn23)c1	4	-39	-2	1	-15	-14	·	·
CCC(C)(C(=O)NC1CCCC1)N(Cc1ccco1)C(=O)c1ccccn1 (configuration not stated)	-13	13	18	23*	2	-14	14	8
O=C(Cc1ccccc1)Nn1cnc2ccccc21	-7	16	3	25*	-3	3	2	0
Cc1ccc(C(O)(COC(=O)C(C)C)COC(=O)C(C)C)c(O)c1	-8	22	-2	·	2	-3	·	·
CCOc1ccc2ccccc2c1C(=O)N1CCN(c2ccccc2)CC1	10	-3	19	18*	3	-13	17	10
CCN1CCN(C(=O)Cn2cnc3sc(C)c(S(=O)(=O)N4CCN(c5ncccn5)CC4)c3c2=O)CC1	1	-18	-2	·	-3	2	·	·
O=C(NCc1nc2ccccc2[nH]1)c1ccc(Cl)c(S(=O)(=O)N2CCCC2)c1	-5	-62	-5	1	4	-16	·	·
O=C(CN1C(=O)/C(=C/c2cccc(Br)c2)SC1=S)Nc1cccnc1	-7	-12	1	·	-9	-7	·	·
Cc1ccnc(NC(c2ccncc2)c2c(C)[nH]c3ccccc23)c1 (configuration not stated)	-6	-20	5	3	-12	-2	·	·
C/C(Cn1cnc([N+](=O)[O-])n1)=N/NC(=O)COc1c(Cl)cc(Cl)cc1Cl	-5	-3	-1	2	1	5	·	·
CC12CCC(C(=O)N(Cc3ccccc3)Cc3ccccc3)(OC1=O)C2(C)C (configuration not stated)	-31	27	19	18*	-5	-37	16	15
Cc1[nH]nc2c1C(c1ccc(Cl)cc1)C(C#N)=C(N)O2 (configuration not stated)	3	19	-8	0	4	16	·	·
CN(CC(CC(=O)Nc1nncs1)c1ccccc1)S(=O)(=O)c1ccccc1 (configuration not stated)	1	9	4	8	2	18	·	·
O=C(Nc1cccn(Cc2c(Cl)cccc2Cl)c1=O)c1ccccc1Cl	-6	33	8	23*	-2	-21	12	6
O=C(NC(Nc1nc2ccc([N+](=O)[O-])cc2s1)(C(F)(F)F)C(F)(F)F)c1ccccc1Cl	83*	-12	12	24*	-10	55*	19	11
COc1ccc(-c2nnc3sc(C(C)N4C(=O)c5ccccc5C4=O)nn23)cc1 (configuration not stated)	-30	-32	8	21*	-2	-33	18	29*
